Results taken from ChEMBL document CHEMBL1275480, “Role of global regulators and nucleotide metabolism in antibiotic tolerance in Escherichia coli” (2008).

Legend:
Escherichia coli [1] = assay: Antimicrobial activity against dnaJ deficient Escherichia coli K-12 BW-25113 assessed as decrease in persistence at 100 ug/ml after 3 hrs by time kill analysis; type: functional, K-12 BW25113
Method in brief: (§1)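 Keio single-gene deletion strains of E. coli K-12 BW25113 and the parent strain. Cultures: 1 ml LB overnight at 37°C with aeration, then diluted 1:100 into MOPS minimal medium (0.1% succinate, 0.05% Casamino Acids) and grown 5 h to exponential phase (~2 × 10^8 CFU/ml). Challenged 3 h with ciprofloxacin 1 μg/ml, streptomycin 10 μg/ml or ampicillin 100 μg/ml. Samples taken before and after, diluted, spot-plated on LB agar for CFU. Triplicate, standard deviations.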

Escherichia coli [2] = assay: Antimicrobial activity against ygfA deficient Escherichia coli K-12 BW-25113 assessed as decrease in persistence at 100 ug/ml after 3 hrs by time kill analysis; type: functional, K-12 BW25113; method in brief: as §1
Escherichia coli [3] = assay: Antimicrobial activity against dksA deficient Escherichia coli K-12 BW-25113 assessed as decrease in persistence at 100 ug/ml after 3 hrs by time kill analysis; type: functional, K-12 BW25113; method in brief: as §1
Escherichia coli [4] = assay: Antimicrobial activity against dnaK deficient Escherichia coli K-12 BW-25113 assessed as decrease in persistence at 100 ug/ml after 3 hrs by time kill analysis; type: functional, K-12 BW25113; method in brief: as §1
Escherichia coli [5] = assay: Antimicrobial activity against apaH deficient Escherichia coli K-12 BW-25113 assessed as survival rate at 10 ug/ml after 6 hrs by time kill analysis
Escherichia coli [6] = assay: Antimicrobial activity against surA deficient Escherichia coli K-12 BW-25113 assessed as survival rate at 10 ug/ml after 6 hrs by time kill analysis
Escherichia coli [7] = assay: Antimicrobial activity against Escherichia coli K-12 BW-25113 assessed as survival rate at 10 ug/ml after 6 hrs by time kill analysis
Escherichia coli [8] = assay: Antimicrobial activity against dnaK deficient Escherichia coli K-12 BW-25113 assessed as decrease in persistence at 10 ug/ml after 3 hrs by time kill analysis; type: functional, K-12 BW25113; method in brief: as §1
Escherichia coli [9] = assay: Antimicrobial activity against dnaJ deficient Escherichia coli K-12 BW-25113 assessed as decrease in persistence at 10 ug/ml after 3 hrs by time kill analysis; type: functional, K-12 BW25113; method in brief: as §1
Escherichia coli [10] = assay: Antimicrobial activity against dksA deficient Escherichia coli K-12 BW-25113 assessed as decrease in persistence at 10 ug/ml after 3 hrs by time kill analysis relative to wild type; type: functional, K-12 BW25113; method in brief: as §1
Escherichia coli [11] = assay: Antimicrobial activity against ygfA deficient Escherichia coli K-12 BW-25113 assessed as decrease in persistence at 10 ug/ml after 3 hrs by time kill analysis relative to wild type; type: functional, K-12 BW25113; method in brief: as §1
Escherichia coli [12] = assay: Antimicrobial activity against yigB deficient Escherichia coli K-12 BW-25113 assessed as decrease in persistence at 10 ug/ml after 3 hrs by time kill analysis relative to wild type; type: functional, K-12 BW25113; method in brief: as §1

## CC1(C)S[C@@H]2[C@H](NC(=O)[C@H](N)c3ccccc3)C(=O)N2[C@H]1C(=O)O [AMPICILLIN]
Escherichia coli [1]
  fold change (FC): 46
Escherichia coli [2]
  fold change (FC): 82
Escherichia coli [3]
  fold change (FC): 40
Escherichia coli [4]
  fold change (FC): 13

## CC1COc2c(N3CCN(C)CC3)c(F)cc3c(=O)c(C(=O)O)cn1c23 (configuration not stated) [OFLOXACIN]
Escherichia coli [5]
  Activity: 1.7%
Escherichia coli [6]
  Activity: 3.3%
Escherichia coli [7]
  Activity: 1.3%

## CN[C@@H]1[C@H](O[C@H]2[C@H](O[C@H]3[C@H](O)[C@@H](O)[C@H](N=C(N)N)[C@@H](O)[C@@H]3N=C(N)N)O[C@@H](C)[C@]2(O)C=O)O[C@@H](CO)[C@H](O)[C@H]1O [STREPTOMYCIN]
Escherichia coli [8]
  fold change (FC): 66
Escherichia coli [9]
  fold change (FC): 87
Escherichia coli [10]
  fold change (FC): 6
Escherichia coli [11]
  fold change (FC): 3
Escherichia coli [12]
  fold change (FC): 10
